Laboratory results from PubChem BioAssay AID493016 (Southern Research Specialized Biocontainment Screening …, 2011).
pIC50: −log10 of the molar value. The source made the active and inactive calls.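 The calls were made as follows: active = compounds blocking at least half of virus-caused cell death at some tested dose; inactive = the rest.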

Test system: HEp-2 RSV Long CPE inhibition, luminescence
Assay: RSV cytopathic effect inhibition, dose response, cell-based, HEp-2, RSV Long, synthesized compounds, set 4 (AID 493016)
Procedure, shortened: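 Material: HEp-2 human cells infected with respiratory syncytial virus strain Long; Probe or stimulus: RSV Long infection at multiplicity of infection 0.45; Dosing: Eight-point twofold series, 50 to 0.39 µM final, 0.5% DMSO; Incubation: six-day compound and virus exposure at 37 °C; Detection: luminescent CPE signal; Replication: triplicate wells per compound concentration.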

| SMILES | IC50 | pIC50 |
| --- | --- | --- |
| O=C([C@@H]1CCCN1S(=O)(=O)c1cccc2cccnc12)N1CCc2ccccc21 | > 50 µM (inactive) |  |
| O=C(Nc1ccccc1)[C@@H]1CCCN1S(=O)(=O)c1cccc2cccnc12 | > 50 µM (inactive) |  |
| Cc1ccc(NC(=O)[C@@H]2CCCN2S(=O)(=O)c2cccc3cccnc23)c(C)n1 | > 50 µM (inactive) |  |
| Cc1ccc2c(c1)CCN2C(=O)[C@@H]1CCCN1S(=O)(=O)c1cccc2cccnc12 | > 50 µM (inactive) |  |
| CC(C)c1ccccc1NC(=O)[C@@H]1CCCN1S(=O)(=O)c1cccc2cccnc12 |  | 4.96 |
| COc1ccccc1CNC(=O)C1CCN(S(=O)(=O)c2cccc3nonc23)CC1 |  | 5.51 |
